According to ChEMBL document CHEMBL4425094, “Novel Benzo[a]quinolizidine Analogs Induce Cancer Cell Death through Paraptosis and Apoptosis” (J Med Chem, 2016):
Active and inactive are the calls of the source. No cut-off for these calls is given here.

Assays:
PC-3 [1] = assay: Induction of morphological changes in human PC3 cells assessed as formation of massive cytoplasmic vacuoles at 1 uM after 12 hrs by confocal microscopic analysis; assay type: functional, cell-based
MCF7 = assay: Cytotoxicity against human MCF7 cells assessed as cell growth inhibition after 24 hrs by MTT assay; assay type: functional, cell-based; conditions: MCF7, 24 h
How it was run: (§1)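 Cells seeded 24 h in RPMI 1640 + 10% FBS. RWPE-1 was kept in K-SFM with bovine pituitary extract and EGF. Cells then exposed to compounds for 24 h at 37 °C, 5% CO2, with DMSO vehicle and docetaxel as positive control. MTT added for 4 h, absorbance read at 570 nm. Triplicate runs, IC50 reported as mean of three experiments.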

MDA-MB-231 = assay: Cytotoxicity against human MDA-MB-231 cells assessed as cell growth inhibition after 24 hrs by MTT assay; assay type: functional, cell-based; conditions: MDA-MB-231, 24 h; how it was run: as §1
HeLa = assay: Cytotoxicity against human HeLa cells assessed as cell growth inhibition after 24 hrs by MTT assay; assay type: functional, cell-based; how it was run: as §1
DU-145 = assay: Cytotoxicity against human DU145 cells assessed as cell growth inhibition after 24 hrs by MTT assay; assay type: functional, cell-based; conditions: DU-145, 24 h; how it was run: as §1
PC-3 [2] = assay: Cytotoxicity against human PC3 cells assessed as cell growth inhibition after 24 hrs by MTT assay; assay type: functional, cell-based; conditions: PC-3, 24 h; how it was run: as §1
K562 = assay: Cytotoxicity against human K562 cells assessed as cell growth inhibition after 24 hrs by MTT assay; assay type: functional, cell-based; conditions: K562, 24 h; how it was run: as §1
RWPE-1 = assay: Cytotoxicity against human RWPE1 cells assessed as cell growth inhibition after 24 hrs by MTT assay; assay type: cell-based; conditions: RWPE-1, 24 h; how it was run: as §1

| Structure (SMILES) | Activity (PC-3 [1]) | IC50 (MCF7) | IC50 (MDA-MB-231) | IC50 (HeLa) | IC50 (DU-145) | IC50 (PC-3 [2]) | IC50 (K562) | IC50 (RWPE-1) |
| --- | --- | --- | --- | --- | --- | --- | --- | --- |
| C[C@@H]1C[C@@H](O)C[C@H]2c3cc(OCc4ccc(Br)cc4)c(OCc4ccc(Br)cc4)cc3CCN12 | Active | 1.29 µM | 0.88 µM | 1.16 µM | 2.58 µM | 1.24 µM | 1.22 µM |  |
| Cc1cc(C)cc(COc2cc3c(cc2OCc2cc(C)cc(C)c2)[C@@H]2C[C@](C)(O)C[C@@H](C)N2CC3)c1 | Active | 0.5 µM | 2.35 µM | 1.25 µM | 1.95 µM | 0.89 µM | 1.46 µM | 4.77 µM |
| C[C@@H]1C[C@@](C)(O)C[C@H]2c3cc(OCc4cccc(F)c4)c(OCc4cccc(F)c4)cc3CCN12 | Active | 0.47 µM | 0.59 µM | 0.96 µM | 2.14 µM | 0.41 µM | 1.01 µM | 1.86 µM |
| C[C@@H]1C[C@H](O)C[C@H]2c3cc(OCc4cc(C(F)(F)F)cc(C(F)(F)F)c4)c(OCc4cc(C(F)(F)F)cc(C(F)(F)F)c4)cc3CCN12 | Active | 1.87 µM | 0.56 µM | 2.84 µM | 1.87 µM | 0.68 µM | 1.15 µM | 2.32 µM |
| C[C@@H]1C[C@@](C)(O)C[C@H]2c3cc(OCc4cc(C(F)(F)F)cc(C(F)(F)F)c4)c(OCc4cc(C(F)(F)F)cc(C(F)(F)F)c4)cc3CCN12 | Active | 0.81 µM | 0.53 µM | 1.21 µM | 2.24 µM | 0.61 µM | 1.84 µM | 2.57 µM |
| C[C@@H]1C[C@@H](O)C[C@H]2c3cc(OCc4cccc(F)c4)c(OCc4cccc(F)c4)cc3CCN12 | Active | 0.49 µM | 0.58 µM | 1.73 µM | 3.85 µM | 0.82 µM | 1.42 µM | 1.49 µM |
| Cc1cc(C)cc(COc2cc3c(cc2OCc2cc(C)cc(C)c2)[C@@H]2C[C@@H](O)C[C@@H](C)N2CC3)c1 (racemic) | Active | 0.65 µM | 1.33 µM | 3.24 µM | 1.51 µM | 0.72 µM | 2.35 µM | 1.35 µM |
| C[C@@H]1CC(=O)C[C@H]2c3cc(OCc4cc(F)cc(F)c4)c(OCc4cc(F)cc(F)c4)cc3CCN12 (relative stereo) |  | > 20 µM | > 20 µM | > 20 µM | > 20 µM | > 20 µM | > 20 µM | > 20 µM |
| CC[C@@H]1C[C@@H](O)C/C=C(/C)[C@H]2c3cc(OCc4ccccc4)c(OCc4ccccc4)cc3CCN12 |  | > 20 µM | > 20 µM | > 20 µM | > 20 µM | > 20 µM | > 20 µM | > 20 µM |
| O[C@@H]1C[C@@H](c2ccccc2)N2CCc3cc(OCc4ccccc4)c(OCc4ccccc4)cc3[C@@H]2C1 |  | 20.1 µM | 11.8 µM | 11.2 µM | 12 µM | 8.37 µM | 6.96 µM | 40 to 86.8 µM |
| O=C1C[C@@H](c2ccccc2)N2CCc3ccccc3[C@@H]2C1 (relative stereo) |  | > 20 µM | > 20 µM | > 20 µM | > 20 µM | > 20 µM | > 20 µM | > 20 µM |
| COc1cc([C@@H]2C[C@H](O)C[C@H]3c4cc(OCc5ccccc5)c(OCc5ccccc5)cc4CCN23)cc(OC)c1OC |  | > 20 µM | > 20 µM | > 20 µM | > 20 µM | > 20 µM | > 20 µM | > 20 µM |
| COc1ccc([C@@H]2CC(=O)C[C@H]3c4cc(OCc5ccccc5)c(OCc5ccccc5)cc4CCN23)cc1 (relative stereo) |  | > 20 µM | > 20 µM | > 20 µM | > 20 µM | > 20 µM | > 20 µM | > 20 µM |
| C[C@@H]1CC(=O)C[C@H]2c3cc(OCc4ccc(C(C)(C)C)cc4)c(OCc4ccc(C(C)(C)C)cc4)cc3CCN12 (relative stereo) |  | > 20 µM | > 20 µM | > 20 µM | > 20 µM | > 20 µM | > 20 µM | > 20 µM |
| CC1(C)CC(=O)C[C@H]2c3cc(OCc4ccccc4)c(OCc4ccccc4)cc3CCN21 |  | > 20 µM | > 20 µM | > 20 µM | > 20 µM | > 20 µM | > 20 µM | > 20 µM |
| O[C@@]1(c2ccccc2)C[C@@H](c2ccccc2)N2CCc3cc(OCc4ccccc4)c(OCc4ccccc4)cc3[C@@H]2C1 |  | > 20 µM | > 20 µM | > 20 µM | > 20 µM | > 20 µM | > 20 µM | > 20 µM |
| CCCCCC[C@@H]1CC(=O)C[C@H]2c3cc(OCc4ccccc4)c(OCc4ccccc4)cc3CCN12 (relative stereo) |  | > 20 µM | > 20 µM | > 20 µM | > 20 µM | > 20 µM | > 20 µM | > 20 µM |
| O=C1C[C@@H](c2ccccc2)N2CCc3ccc(OCc4ccccc4)cc3[C@@H]2C1 (relative stereo) |  | > 20 µM | > 20 µM | > 20 µM | > 20 µM | > 20 µM | > 20 µM | > 20 µM |
| O[C@H]1C[C@@H](c2ccccc2)N2CCc3cc(OCc4ccccc4)c(OCc4ccccc4)cc3[C@@H]2C1 |  | > 20 µM | > 20 µM | > 20 µM | > 20 µM | > 20 µM | > 20 µM | > 20 µM |
| CCC[C@@H]1CC(=O)C[C@H]2c3cc(OCc4ccccc4)c(OCc4ccccc4)cc3CCN12 (relative stereo) |  | > 20 µM | > 20 µM | > 20 µM | > 20 µM | > 20 µM | > 20 µM | > 20 µM |
| O[C@@H]1C[C@@H](c2ccc(-c3ccccc3)cc2)N2CCc3cc(OCc4ccccc4)c(OCc4ccccc4)cc3[C@@H]2C1 |  | 0.28 µM | 3.28 µM | 3.42 µM | 1.36 µM | 1.16 µM | 3.24 µM | 4.42 µM |
| COc1ccc([C@@H]2C[C@H](O)C[C@H]3c4cc(OCc5ccccc5)c(OCc5ccccc5)cc4CCN23)cc1 |  | > 20 µM | > 20 µM | > 20 µM | > 20 µM | > 20 µM | > 20 µM | > 20 µM |
| COc1ccc([C@@H]2C[C@@H](O)C[C@H]3c4cc(OCc5cc(C)cc(C)c5)c(OCc5cc(C)cc(C)c5)cc4CCN23)cc1OC | Active | 1.32 µM | 0.97 µM | 3.05 µM | 4.53 µM | 1.15 µM | 3.95 µM | 3.04 µM |
| COc1cc2c(cc1OC)[C@@H]1C[C@@H](O)C[C@@H](c3ccccc3)N1CC2 |  | > 20 µM | > 20 µM | > 20 µM | > 20 µM | > 20 µM | > 20 µM | > 20 µM |
| CCOC1c2cc(OCc3cc(C)cc(C)c3)c(OCc3cc(C)cc(C)c3)cc2CCN1C(=O)OC(C)(C)C (stereo unspecified) |  | > 20 µM | > 20 µM | > 20 µM | > 20 µM | > 20 µM | > 20 µM | > 20 µM |
| Cc1cc(C)cc(COc2cc3c(cc2OCc2cc(C)cc(C)c2)CN(C(=O)OC(C)(C)C)CC3)c1 |  | > 20 µM | > 20 µM | > 20 µM | > 20 µM | > 20 µM | > 20 µM | > 20 µM |
| CCCCCCCCCCCCCCCCOc1cc2c(cc1OCCCCCCCCCCCCCCCC)[C@@H]1C[C@@H](O)C[C@@H](C)N1CC2 |  | > 20 µM | > 20 µM | > 20 µM | > 20 µM | > 20 µM | > 20 µM | > 20 µM |
| O=C1C[C@@H](c2ccccc2)N2CCc3cc(OCc4ccccc4)c(OCc4ccccc4)cc3[C@@H]2C1 (relative stereo) |  | > 20 µM | > 20 µM | > 20 µM | > 20 µM | > 20 µM | > 20 µM | > 20 µM |
| C[C@@H]1C[C@@H](O)C[C@H]2c3cc(OCc4cc(C(F)(F)F)cc(C(F)(F)F)c4)c(OCc4cc(C(F)(F)F)cc(C(F)(F)F)c4)cc3CCN12 | Active | 0.52 µM | 0.51 µM | 2.01 µM | 1.74 µM | 0.45 µM | 1.35 µM | 1.15 µM |
